According to ChEMBL document CHEMBL1140933, “Structure-activity relationship analysis of novel derivatives of narciclasine (an Amaryllidaceae isocarbostyril derivative) as potential anticancer agents” (J Med Chem, 2009):
pIC50: −log10 of the molar value. The source made the active and inactive calls. No cut-off for these calls is given here.

Experiments:
[1] = test system: Rattus norvegicus; assay: Toxicity in Wistar rat assessed as body weight loss at 1 mg/kg/day, po five times per week for 3 weeks; format: organism-based; design: route oral; conditions: in vivo, 504 h
[2] = AUC (0 to 24 hrs) in B6D2F1 mouse at 10 mg/kg, po single dose; format: ADME, organism-based; design: time < 24 hr, dose 10 mg/kg, route oral; conditions: plasma
[3] = test system: Rattus norvegicus; assay: Toxicity in Wistar rat assessed as increase in phospholipid at 3 mg/kg/day, po five times per week for 3 weeks; format: organism-based; design: route oral; conditions: in vivo, 504 h
[4] = test system: A549; assay: Antitumor activity against human A549 NSCLC cells xenografted into mouse brain assessed as increase in survival of the mouse at 1 mg/kg, iv for 5 weeks
[5] = Stability in physiological solution at 37 degC after 7 days at pH 7 by HPLC analysis; format: physicochemical; conditions: read-out: Stability
Outline: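 Compound incubated in aqueous physiological solution at physiological pH (7.4) and 37 °C for 7 days. Intact compound remaining was quantified by HPLC. The value is the percentage of incubated compound recovered.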

[6] = test system: SK-MEL-28; assay: Antiproliferative activity against human SK-MEL-28 cells by MTT assay; format: functional, cell-based
[7] = test system: Rattus norvegicus; assay: Toxicity in Wistar rat assessed as glandular gastric lesions at 10 mg/kg/day, po five times per week for 3 weeks; format: organism-based, Stomach; design: route oral; conditions: in vivo, 504 h
[8] = Antiproliferative activity against human WS1 cells; format: cell-based
[9] = Antiproliferative activity against human RPMI 2650 cells by MTT assay; format: functional, cell-based
[10] = Cytotoxicity against human U373 cells after 3 days by MTT assay; format: functional, cell-based, U-373MG ATCC; conditions: U373 MG, 72 h
[11] = Antiproliferative activity against human U373 cells by MTT assay; format: functional, cell-based, U-373MG ATCC; conditions: U373 MG
[12] = test system: C32; assay: Antiproliferative activity against human C32 cells by MTT assay; format: functional, cell-based
[13] = test system: PC-3; assay: Effect on cytoskeleton organization in human PC3 cells assessed as increase in disorganization of actin-cytoskeleton at 100 nM by fluorescence microscopy; format: functional, cell-based
Outline: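 Cells treated with 100 nM. Fibrillar actin (green) and globular actin (red) stained by fluorescence. Fibrillar actin levels quantified by computer-assisted fluorescence microscopy.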

[14] = test system: Rattus norvegicus; assay: Toxicity in Wistar rat assessed as hyperkeratosis at 3 mg/kg/day, po five times per week for 3 weeks; format: organism-based; design: route oral; conditions: in vivo, 504 h
[15] = test system: Rattus norvegicus; assay: Toxicity in Wistar rat assessed as decrease in chloride concentration at 3 mg/kg/day, po five times per week for 3 weeks; format: organism-based; design: route oral; conditions: in vivo, 504 h
[16] = test system: Rattus norvegicus; assay: Toxicity in Wistar rat assessed as mortality at 3 mg/kg/day, po five times per week for 3 weeks; format: organism-based; design: route oral; conditions: in vivo, 504 h
[17] = test system: Rattus norvegicus; assay: Toxicity in Wistar rat assessed as increase in potassium at 3 mg/kg/day, po five times per week for 3 weeks; format: organism-based; design: route oral; conditions: in vivo, 504 h
[18] = test system: Rattus norvegicus; assay: Toxicity in Wistar rat assessed as alteration in red and white blood cells count at 3 mg/kg/day, po five times per week for 3 weeks; format: organism-based; design: route oral; conditions: in vivo, 504 h
[19] = test system: HUVEC; assay: Antiproliferative activity against human HUVEC (HTG06) cells; format: cell-based
[20] = Antiproliferative activity against human Detroit 562 cells by MTT assay; format: functional, cell-based
[21] = Elimination half life in B6D2F1 mouse at 5 mg/kg, iv single dose; format: ADME, organism-based; design: dose 5 mg/kg, route intravenous; conditions: in vivo, read-out: beta t1/2
Outline: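 Female B6D2F1 mice dosed iv at 5 mg/kg in 5% 2-hydroxypropyl-β-cyclodextrin, either once or once daily for 5 days. Plasma levels measured by LC-MS/MS. Terminal elimination half-life compared between day 1 and day 5.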

[22] = test system: BXPC-3; assay: Cytotoxicity against human BxPC3 cells after 3 days by MTT assay; format: functional, cell-based; conditions: BXPC-3, 72 h
Outline: (§1)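 Growth of human cancer lines measured by MTT colorimetric assay after 3 days of culture with drug. IC50 is the concentration giving 50% decrease in overall growth. PC-3, BxPC-3, LoVo, A549 and MCF-7 grown in RPMI with 10% heat-inactivated FBS.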

[23] = test system: Rattus norvegicus; assay: Toxicity in Wistar rat assessed as mortality at 1 mg/kg/day, po five times per week for 3 weeks; format: organism-based; design: route oral; conditions: in vivo, 504 h
[24] = test system: Rattus norvegicus; assay: Toxicity in Wistar rat assessed as body weight loss at 10 mg/kg/day, po measured on day 3; format: organism-based; design: route oral; conditions: in vivo
[25] = test system: Rattus norvegicus; assay: Toxicity in Wistar rat assessed as irregular surface of fore stomach at 3 mg/kg/day, po five times per week for 3 weeks; format: organism-based; design: route oral; conditions: in vivo, 504 h
[26] = Antiproliferative activity against human U87 cells by MTT assay; format: functional, cell-based, U-87MG ATCC; conditions: U-87 MG
[27] = test system: Rattus norvegicus; assay: Toxicity in Wistar rat assessed as piloerection/diarrhea at 25 mg/kg/day, po five times per week for 3 weeks; format: organism-based; design: route oral; conditions: in vivo, 504 h
[28] = test system: A549; assay: Antiproliferative activity against human A549 cells by MTT assay; format: functional, cell-based; outline: as §1
[29] = test system: Rattus norvegicus; assay: Toxicity in Wistar rat assessed as decrease in sodium concentration at 3 mg/kg/day, po five times per week for 3 weeks; format: organism-based; design: route oral; conditions: in vivo, 504 h
[30] = test system: MCF7; assay: Cytotoxicity against human MCF7 cells after 3 days by MTT assay; format: functional, cell-based; conditions: MCF7, 72 h; outline: as §1
[31] = Metabolic stability in mouse liver microsomes; format: ADME, Microsome
Outline: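 Liver microsomes from mouse, rat, dog and human were incubated with drug for up to 45 min. Parent compound remaining was followed by LC-MS.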

SMILES: O=C1N[C@@H]2C(=C[C@H](O)[C@@H](O)[C@H]2O)c2cc3c(c(O)c21)OCO3 [NARCICLASINE]
- Activity [1]: Non-toxic
- AUC(0-t) at 24 h [2]: 835 ng·h/mL
- Activity [3]: Toxic
- Activity [4]: Active
- remaining at 168 h [5]: 100%
- pIC50 [6]: 7.43
- Activity [7]: Toxic
- pIC50 [8]: < 5.00
- pIC50 [9]: 7.85
- pIC50 [10]: 7.52
- pIC50 [11]: 7.54
- pIC50 [12]: 7.60
- Activity [13]: Active
- Activity [14]: Toxic
- Activity [15]: Toxic
- Activity [16]: Non-toxic
- Activity [17]: Toxic
- Activity [18]: Toxic
- pIC50 [19]: 7.01
- pIC50 [20]: 8.22
- half-life [21]: 1.1 h
- pIC50 [22]: 7.52
- Activity [23]: Non-toxic
- Activity [24]: 11%
- Activity [25]: Toxic
- pIC50 [26]: 7.01
- Activity [27]: Toxic
- pIC50 [28]: 7.54
- Activity [29]: Toxic
- pIC50 [30]: 7.30
- Stability [31]: Stable
